From PubChem BioAssay
Active and inactive are the calls of the source.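 How the source made its calls, unless noted: active means NADPH fluorescence slope more negative than the mean of all samples by about 3 SD, 99.7% confidence; inactive means the rest.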

What was measured:
[1] = inhibitors of TNFa-induced NFkB p65 translocation, primary screen, imaging, HUVEC, MLSMR starter and 10KST1 sets (AID 438;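 active means inhibition above 20% together with a positive visual image hit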;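 further: compound added about 3h40 before a 20 min TNFalpha stimulation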;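 on inhibition: signal is the nuclear over cytoplasmic p65 intensity ratio per well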); settings: HUVEC TNFa-induced p65 nuclear translocation; cell count: measured here: nuclei count (cytotoxicity indicator), at 2.08 µM; inhibition: at 2 µM, stronger effect = higher value, 0% TNFa-plus-vehicle, 100% no-TNFa wells
[2] = inhibitors of E-selectin induction by TNFa, primary screen, imaging, HUVEC, immunofluorescence, MLSMR starter and 10KST1 sets (AID 487;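 active means visually confirmed hit in the image check and inhibition above 20%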;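 on inhibition: signal is fraction of cell area covered by stained E-selectin grains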;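 on nuclei count: 100% = median nuclei count of all wells on the same plate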); settings: HUVEC TNFalpha-induced E-selectin immunofluorescence imaging, at 2 µM; inhibition: stronger effect = higher value; nuclei count: measured here: cell number, toxicity
[3] = DUSP6 inhibitors restoring Erk phosphorylation by chemical complementation, primary imaging in DUSP6-transfected HeLa (AID 609;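 active means compounds giving at least 50% inhibition in the cell-based MKP-3 phosphatase rescue imaging test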;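 on inhibition: phospho-Erk level distribution per well compared with pooled transfected vehicle control wells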); settings: HeLa MKP-3 transfected, phospho-Erk imaging KS statistic, at 10 µM, cells stimulated with TPA for 15 min
[4] = biological target: Dual specificity protein phosphatase 6 (Homo sapiens) (UniProt Q16828); assay: as above; settings: HeLa MKP-3 transfected, phospho-Erk imaging KS statistic; at 10 µM; stronger effect = higher value; cells stimulated with TPA for 15 min
[5] = biological target: Voltage-gated potassium channel subunit beta-2 (Rattus norvegicus) (UniProt P62483); assay: KvBeta enzyme negative modulators, primary screen, biochemical, NADPH fluorescence (AID 622;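 active means fluorescence slope higher than the sample average by over 3 SD, cut at about -0.22 in these data, passing the limit was not always enough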;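 further: slope of raw intensity against log time taken from 70 to 1610 s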); settings: recombinant KvBeta, 4-cyanobenzaldehyde reduction, at 10 µM, stronger effect = higher value
[6] = biological target: Voltage-gated potassium channel subunit beta-2 (Rattus norvegicus) (UniProt P62483); assay: KvBeta positive modulators, primary screen, biochemical, NADPH fluorescence (AID 623); settings: Recombinant KvBeta, NADPH fluorescence decrease slope, 10 min; at 10 µM; stronger effect = lower value;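 further: fluorescence intensity change per second fitted from 20 to 320 s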
[7] = biological target: Alpha-2C adrenergic receptor (Homo sapiens) (UniProt P18825); assay: modulators of alpha2C/GIRK thallium flux, primary screen, cell-based, HEK293 alpha2C/GIRK1/2 (AID 624;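 active means fluorescence slope after compound addition differing from the mean of all screened samples at 99.7% confidence, in either direction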;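 further: slope of fluorescence ratio to pre-addition baseline per second over 15 to 24 s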); settings: thallium flux BTC fluorescence, at 10 µM, actives lie on both sides
[8] = inhibitors of larval lipid processing in zebrafish, primary screen, whole organism, PED6 fluorescence, gall bladder and intestine (AID 686;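 active means a full or partial loss of lipid-probe fluorescence in the fish gall bladder, intestine or both, judged by eye; inactive means no fluorescence loss, or compound toxic to the fish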;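 further: larvae 5 to 7 days old with five fish per well; signal comes from phospholipase A2 cleavage of quenched PED6 carried via bile; overnight exposure to compound and PED6 before scoring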); settings: Zebrafish larvae PED6 lipid processing, fluorescence scoring; screened at 20 µM (by protocol)
Outline: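 Test system – live zebrafish larvae aged 5-7 days, whole organism · Buffer or medium – E3 fish medium · Reagent – quenched phospholipase substrate PED6, 100 nM final, ingested by larvae · Doses – 20 µM single dose · Incubation – overnight compound and PED6 incubation · Technique – visual fluorescence microscopy scoring of gall bladder, gut · Read-out basis – visual per-well fluorescence inhibition score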

[9] = inhibitors of Chlamydomonas gravitaxis, primary screen, whole organism, Chlamydomonas reinhardtii, WT vs cilia-less mutant, absorbance, 96-well (AID 463189;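 active means inhibition at or above 50% relative to wild type and mutant plate controls; inactive means inhibition below 50%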;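 further: 0% = wild type cc124 cells in DMSO and 100% = ciliumless bld1 mutant cells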); settings: OD600 absorbance, 2 days, at 10 µM, stronger effect = higher value
[10] = measured here: cell density z-score
[11] = measured here: nuclear c-Myc green intensity z-score
[12] = measured here: nuclear pErk red intensity z-score, stronger effect = higher value

Dual specificity protein phosphatase 6 (Homo sapiens), sequence (Q16828 whole entry, looked up): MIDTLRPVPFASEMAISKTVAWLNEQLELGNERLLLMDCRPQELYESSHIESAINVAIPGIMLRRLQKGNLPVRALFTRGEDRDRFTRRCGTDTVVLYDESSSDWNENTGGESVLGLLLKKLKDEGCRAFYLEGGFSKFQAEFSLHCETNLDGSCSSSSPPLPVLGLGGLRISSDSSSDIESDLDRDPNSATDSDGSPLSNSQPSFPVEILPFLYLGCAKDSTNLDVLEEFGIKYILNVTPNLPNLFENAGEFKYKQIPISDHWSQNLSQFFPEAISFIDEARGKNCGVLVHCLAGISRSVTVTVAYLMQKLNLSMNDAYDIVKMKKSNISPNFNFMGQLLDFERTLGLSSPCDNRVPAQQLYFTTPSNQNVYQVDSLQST
Alpha-2C adrenergic receptor (Homo sapiens), sequence (P18825 whole entry, looked up): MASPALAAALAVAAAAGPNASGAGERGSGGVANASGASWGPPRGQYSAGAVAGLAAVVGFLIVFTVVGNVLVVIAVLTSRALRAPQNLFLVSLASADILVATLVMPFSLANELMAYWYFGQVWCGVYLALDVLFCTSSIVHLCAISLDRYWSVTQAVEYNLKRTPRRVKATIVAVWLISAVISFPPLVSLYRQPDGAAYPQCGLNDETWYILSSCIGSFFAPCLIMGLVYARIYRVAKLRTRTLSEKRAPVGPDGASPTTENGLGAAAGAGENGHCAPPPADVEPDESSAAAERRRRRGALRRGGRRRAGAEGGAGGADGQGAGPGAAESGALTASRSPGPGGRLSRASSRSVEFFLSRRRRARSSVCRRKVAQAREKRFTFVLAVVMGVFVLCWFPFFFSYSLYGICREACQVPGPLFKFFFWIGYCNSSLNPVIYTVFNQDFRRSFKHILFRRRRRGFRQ
Voltage-gated potassium channel subunit beta-2 (Rattus norvegicus), sequence (P62483 whole entry, looked up): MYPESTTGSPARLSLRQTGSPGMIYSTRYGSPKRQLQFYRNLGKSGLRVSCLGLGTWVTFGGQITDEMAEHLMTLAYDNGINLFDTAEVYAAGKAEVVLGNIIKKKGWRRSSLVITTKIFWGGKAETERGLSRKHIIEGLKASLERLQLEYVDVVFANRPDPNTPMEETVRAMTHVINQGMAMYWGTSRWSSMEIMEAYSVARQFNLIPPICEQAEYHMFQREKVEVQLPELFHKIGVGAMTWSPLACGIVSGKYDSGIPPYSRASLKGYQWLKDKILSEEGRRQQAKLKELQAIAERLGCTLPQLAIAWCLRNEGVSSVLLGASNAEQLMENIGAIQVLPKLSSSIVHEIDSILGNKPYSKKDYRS

| Compound | cell count [1] | inhibition [1] | inhibition [2] | nuclei count [2] [%] | z-score [3, 10] | z-score [3, 11] | z-score [3, 12] | inhibition [4] | fluorescence slope [5] | NADPH fluorescence slope [6] | slope [7] | outcome [8] | inhibition [9] |
| --- | --- | --- | --- | --- | --- | --- | --- | --- | --- | --- | --- | --- | --- |
| CCCC1C2C(=O)N(c3ccccc3OC)C(=O)C2ON1c1ccccc1 (configuration not stated) | 329 | -20.4% (inactive) | -107% (inactive) | 93.8 | 1.11 | 1.02 | 0.149 | 11.3% (inactive) | -0.536 (inactive) | -2.6e-05 (inactive) | 0.00508 (inactive) | inactive | 32.4% (inactive) |
| c1ccc(OCc2nn3c(C4CCCCC4)nnc3s2)cc1 | 633 | -8.1% (inactive) | -110% (inactive) | 167 | -0.542 | -0.363 | 1.81 | -6.06% (inactive) | -0.434 (inactive) | -0.000186 (inactive) | 0.00482 (inactive) | inactive | -1.22% (inactive) |
| O=C(CN1C(=O)c2ccccc2C1=O)NCc1ccncc1 | 357 | -6.8% (inactive) | -60.9% (inactive) | 167 | 0.341 | -1.51 | 1.76 | -10.6% (inactive) | -0.432 (inactive) | -0.000133 (inactive) | 0.00529 (inactive) | inactive | 31% (inactive) |
| COc1ccc(CN2CCC(=O)NC2=O)cc1 | 670 | -14.7% (inactive) | -450% (inactive) | 162 | 0.756 | -1.36 | 0.0301 | 9.39% (inactive) | -0.502 (inactive) | -3.7e-05 (inactive) | 0.00539 (inactive) | inactive | 2.33% (inactive) |
| CC1(C)Cc2c(sc(NC(=O)c3ccc(Br)o3)c2C#N)CO1 | 406 | -17.8% (inactive) | -330% (inactive) | 140 | 0.838 | -0.788 | -0.494 | 7.48% (inactive) | -0.371 (inactive) | -1.6e-05 (inactive) | 0.00697 (inactive) | inactive | 8.5% (inactive) |
| CC(C)C1Cc2c(sc3c2c(=O)n(Cc2ccccc2)c2nncn32)CO1 (configuration not stated) | 557 | -4.6% (inactive) | -2.8% (inactive) | 115 | 1.56 | 0.421 | -0.614 | 9.61% (inactive) | -0.481 (inactive) | -0.000346 (inactive) | 0.00509 (inactive) | inactive | 8.24% (inactive) |
| Cn1c(SCC(=O)N2CCOCC2)nnc1-c1ccc(Cl)cc1Cl | 359 | -9.4% (inactive) | -17.3% (inactive) | 101 | 0.947 | -0.186 | -0.938 | 1.75% (inactive) | -0.453 (inactive) | 1.1e-05 (inactive) | 0.00668 (inactive) | inactive | -14.7% (inactive) |
| CN(C)c1nc2sc3c(c2c(=O)n1C)CC(C)(C)OC3 | 651 | -12.1% (inactive) | -452% (inactive) | 185 | -0.36 | 0.198 | 1 | -0.159% (inactive) | -0.514 (inactive) | -4.6e-05 (inactive) | 0.00471 (inactive) | inactive | 157% (active) |
| CCOC(=O)CC(=O)CSc1nc(N)c(C#N)c(-c2ccc(F)cc2)c1C#N | 650 | -5.7% (inactive) | 44% (inactive) | 167 | -1.03 | 0.96 | 2.1 | -7.28% (inactive) | -0.366 (inactive) | -6.3e-05 (inactive) | 0.00627 (inactive) | inactive | -14.2% (inactive) |
| CN(C)c1ccc(-c2nn3c(-c4ccc(Cl)cc4)nnc3s2)cc1 | 615 | -7.8% (inactive) | -183% (inactive) | 147 | 0.167 | -0.869 | -2.02 | 19.1% (inactive) | -0.409 (inactive) | -0.000319 (inactive) | 0.00702 (inactive) | inactive | 14.6% (inactive) |
| CCOc1ccc(/C(O)=C2/C(=O)C(=O)N(CCN(CC)CC)C2c2ccco2)cc1 (configuration not stated) | 494 | -10.3% (inactive) | -38.9% (inactive) | 136 | 0.106 | 0.969 | -0.475 | -15% (inactive) | -0.521 (inactive) | -4.6e-05 (inactive) | 0.00598 (inactive) | inactive | -2.21% (inactive) |
| CCCOc1ccc(C2NC(=O)NC2=O)cc1 (configuration not stated) | 614 | -8% (inactive) | -260% (inactive) | 113 | -0.563 | 1.62 | 0.505 | -0.159% (inactive) | -0.511 (inactive) | -7.1e-05 (inactive) | 0.00583 (inactive) | inactive | -17% (inactive) |
| CSc1nc(O)c(Cc2ccccc2)c(=O)[nH]1 | 543 | 5.9% (inactive) | 23.6% (inactive) | 105 | -0.704 | -0.524 | -0.136 | 1.6e-07% (inactive) | -0.403 (inactive) | 2.5e-05 (inactive) | 0.00553 (inactive) | inactive | 33.4% (inactive) |
| COc1ccc(C(=O)CSC2=C(C#N)C3(CCCCC3)C(C#N)=C(N)N2)cc1 | 705 | -13.2% (inactive) | -25.4% (inactive) | 192 | -0.688 | 1.18 | 0.232 | 2.71% (inactive) | -0.393 (inactive) | -3.2e-05 (inactive) | 0.00422 (inactive) | inactive | -3.04% (inactive) |
